In the library only some 2.7% were active in any assay of this set; here they are far more common.
PAFAH2 inh: PAFAH2 (human) inhibition | recombinant PAFAH2, FP-rhodamine activity probe, fluorescence polarization | 340,000 compounds, 0.99% hits | inhibition, % at 3.39 µM | Q99487;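 active means inhibition above the mean over all tested compounds plus 3 SD, cut at about 30% in these data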;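 further: inhibitors block probe labeling of enzyme so polarization drops; 0% = enzyme with DMSO and 100% = wells lacking PAFAH2 protein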
pPAFAH FP inh: inhibitors of human plasma PAF acetylhydrolase (pPAFAH); recombinant pPAFAH, FP-rhodamine probe fluorescence polarization; inhibition, % at 3.39 µM; AID 463082; Q13093; 330,000 compounds, 1.5% hits;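 active means inhibition above the mean inhibition across the screen plus 3 SD, cut at about 25% in these data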;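 further: inhibitors block binding of the rhodamine activity-based probe so polarization drops; 0% = enzyme with DMSO and 100% = wells lacking pPAFAH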
Target sequence (Q13093 whole entry, looked up): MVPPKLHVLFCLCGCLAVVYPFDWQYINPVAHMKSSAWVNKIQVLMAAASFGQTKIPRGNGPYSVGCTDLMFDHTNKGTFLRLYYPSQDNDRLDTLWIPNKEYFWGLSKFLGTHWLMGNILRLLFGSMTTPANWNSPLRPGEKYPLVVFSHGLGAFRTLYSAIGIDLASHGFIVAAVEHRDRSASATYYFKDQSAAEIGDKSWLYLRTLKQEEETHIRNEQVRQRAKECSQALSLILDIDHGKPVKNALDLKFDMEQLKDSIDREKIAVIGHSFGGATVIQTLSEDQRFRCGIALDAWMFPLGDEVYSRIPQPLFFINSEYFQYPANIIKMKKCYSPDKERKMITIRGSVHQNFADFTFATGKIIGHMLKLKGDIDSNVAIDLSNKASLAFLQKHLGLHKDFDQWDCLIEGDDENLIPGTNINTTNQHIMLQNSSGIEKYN
PAFAH1B3 inh: inhibitors of human PAFAH1B3; Q15102; recombinant PAFAH1B3, FP-rhodamine probe, fluorescence polarization; inhibition, % at 3.39 µM; 340,000 compounds, 0.28% hits;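 active means inhibition above the screen-wide average of all tested compounds plus 3 SD, cut at about 25% in these data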;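 further: 0% = enzyme with DMSO only and 100% = wells lacking PAFAH1B3 protein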
PAFAH1B2 FP inh: blocks human PAF acetylhydrolase 1b catalytic subunit 2. P68402. recombinant PAFAH1B2, FP-rhodamine activity probe, fluorescence polarization. inhibition, % at 3.39 µM. 340,000 compounds, 1.2% hits;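 active means inhibition above the mean of all tested compounds plus 3 SD, cut at about 24% in these data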;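 further: 0% = enzyme with DMSO and 100% = wells lacking PAFAH1B2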
ARFGAP1 inhibitor: inhibits rat ARF GTPase activating protein 1 | Q62848 | Arfgap1-stimulated ARF1 GTP hydrolysis, GDP FP detection | inhibition, % at 16.5 µM | 360,000 compounds, 0.26% hits;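 active means inhibition above a per-plate limit, mean inhibition of low control wells plus 3 SD, cut at about 25% in these data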;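 further: 0% = DMSO wells with enzyme and 100% = wells lacking Arfgap1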
Target sequence (Q62848 1-136 limits assumed): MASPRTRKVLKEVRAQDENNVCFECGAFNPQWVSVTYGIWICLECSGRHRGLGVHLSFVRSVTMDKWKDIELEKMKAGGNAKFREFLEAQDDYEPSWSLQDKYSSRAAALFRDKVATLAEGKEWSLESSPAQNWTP
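Assay system: Rat Arfgap1 GAP domain (His6, aa 1-136), purified enzyme | Buffer or medium: HEPES 25 mM pH 7.5, NaCl 150 mM, MgCl2, DTT | Schedule: GTP hydrolysis reaction 2 h at 25 °C | Signal: FP of antibody-bound GDP Alexa 633 tracer, ex 620/em 688 nm | Measure: Percent inhibition of Arfgap1-stimulated GTP hydrolysis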
ASAP1 inh: blocks human ASAP1-stimulated Arf1 GTP hydrolysis; Q9ULH1; 360,000 compounds, 0.19% hits; inhibition, % at 16.5 µM; GDP FP detection; in the data active means inhibition above about 25%;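 further: 0% = vehicle with enzyme and substrate and 100% = no enzyme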
An asterisk follows results filed as active; x = no result shown.

SMILES	PAFAH2 inh	pPAFAH FP inh	PAFAH1B3 inh	PAFAH1B2 FP inh	ARFGAP1 inhibitor	ASAP1 inh
COc1ccc(N/C(=C\C(=O)c2ccccc2)c2ccccc2)cc1OC	x	x	x	x	3	-8
Cc1ccc(OCc2nnc(SCC(=O)Nc3sc(C)c(C)c3C#N)n2C)cc1	-7	2	-6	0	15	-4
O=S1(=O)CCSC[C@@H](CN2CCN(c3ccccc3)CC2)N1	x	x	x	x	1	-2
O=c1c2ccccc2nnn1Cc1ccco1	x	x	x	x	-2	-8
COc1ccccc1Cc1c(-c2ccc(OC)c(OC)c2)nc2c(Cl)cc(C(F)(F)F)cn12	x	x	x	x	-3	10
Clc1ccc(-c2noc(COc3ccccc3)n2)cc1	-1	1	-1	3	7	3
COc1ccc(NS(=O)(=O)c2ccc(NC(=O)Cc3cccs3)cc2)cc1	-7	26*	6	8	13	24
CC(C1CC2CCC1C2)n1c(-c2ccco2)n[nH]c1=S (stereo not given)	10	5	4	27*	-4	-5
O=C(N[C@@H](Cc1cccnc1)C(=O)N1CCC[C@H]1C(=O)NC1CCCC1)c1cccs1	x	x	x	x	1	9
CCc1cccc2c(C(=O)CN3C(=O)NC4(CCc5ccccc54)C3=O)c[nH]c12 (stereo not given)	7	-1	-2	9	0	-3
Nc1ccc(CSc2ccc(Cl)cc2)cc1	2	11	6	39*	-6	-11
O=C(NCc1ccc2c(c1)OCO2)c1ccc(CS(=O)(=O)Cc2cccc(Cl)c2)o1	-3	25*	5	10	13	7
COC(=O)CSc1nnc(SCc2ccccc2)s1	2	4	5	9	2	-11
Cc1ccc(C)c(CSc2nnc(C)c(=O)[nH]2)c1	-4	0	6	6	-3	8
COC(=O)c1cc2c(c3c4ccccc4n(S(=O)(=O)c4ccc(C)cc4)c13)C(=O)N(CC(C)C)C2	x	x	x	x	-5	-2
O=C(COC(=O)c1ccc([N+](=O)[O-])cc1Cl)NCc1ccco1	7	7	8	6	3	-5
O=C(C1CC(Cl)CN1S(=O)(=O)c1ccc(Cl)cc1)N1CCOCC1 (stereo not given)	12	3	-3	7	-2	-1
N#Cc1c(Nc2ccccc2)sc(C(=O)C2CC2)c1N	1	8	6	28*	-4	-7
CCOC(=O)c1sc(N2C(=O)C(O)=C(C(=O)c3ccc(C)o3)C2c2cccc([N+](=O)[O-])c2)nc1C (stereo not given)	47*	13	11	3	4	3
CC(CCc1ccccc1)NC(=O)COC(=O)C12CC3CC(CC(Br)(C3)C1)C2 (stereo not given)	-6	4	7	45*	3	11
CCc1nnc(NC(=O)CSc2sc3c(O)cc(=O)[nH]c3c2C#N)s1	30	32*	25	19	-4	0
CCOC(=O)C1CCCN(S(=O)(=O)c2cc3[nH]c(=O)c(=O)[nH]c3cc2C)C1 (stereo not given)	1	7	4	26*	-5	-6
Cc1cccc(OCCC(=O)Nc2ccc(Cl)cc2F)c1	6	7	6	5	-2	4
O=[N+]([O-])c1cccc(-c2nc(-c3cccs3)c(-c3cccs3)[nH]2)c1	-3	28*	22	6	-1	-3
COC(=O)c1cccc(S(=O)(=O)N2CCC(C)CC2)c1	-3	8	-5	26*	-14	-4
SMILES	PAFAH2 inh	pPAFAH FP inh	PAFAH1B3 inh	PAFAH1B2 FP inh	ARFGAP1 inhibitor	ASAP1 inh
CCc1ccc(C(O)c2ncc(-c3ccccc3Cl)[nH]2)cc1 (stereo not given)	x	x	x	x	-9	10
N#CC1(NC(=O)COC(=O)c2nc(Cl)ccc2Cl)CCCCC1	7	8	10	11	-2	-3
Cc1ccccc1Cc1c(C)nc2nc(SCC(=O)NCc3ccco3)nn2c1C	6	8	13	5	-4	2
O=S(=O)(NCc1ccc(Cl)cc1)c1ccc(Cl)nc1	-5	5	5	34*	4	-3
CCOc1ccc(NS(=O)(=O)c2ccc(NC(C)=O)c(OC)c2)cc1	-5	25*	7	3	-4	-8
COCCN(C(=O)CCc1ccccc1OC)c1nnc(-c2cccnc2)s1	6	25*	2	6	-1	-1
CC(C)(C)[C@H]1COC(=O)CC/C=C\C[C@@H](CC(=O)N[C@H](CO)Cc2ccccc2)C(=O)N1	-8	1	8	-3	3	0
CSCc1ccc(C(=O)NC2CC(C)(C)Cc3c2cnn3-c2ccc(F)cc2)o1 (stereo not given)	-1	9	-2	5	8	5
CCCCC1=CC2=CC(=O)C(C)(OC(=O)c3ccc(Cl)nc3)C(=O)C2=CO1 (stereo not given)	x	53*	x	x	x	x
COC(=O)C1=C(C)N(C)C(=NCc2ccccc2)NC1c1ccc(F)cc1 (stereo not given)	x	x	x	x	-7	-4
CSc1n[nH]c2nc3c(c(=O)n12)C1(CCCCC1)Cc1ccccc1-3	44*	6	10	91*	-6	-15
CCN(CC)c1ccc(-c2sc(Nc3ccccc3)n[n+]2-c2ccc(F)cc2)cc1	0	4	0	-6	-5	-22
CC1CCN(C(=O)COC(=O)Cc2ccc(Br)cc2)CC1	1	29*	6	11	8	0
CC(CNS(=O)(=O)c1ccc2c(c1)NC(=O)CCS2)c1ccccc1 (stereo not given)	-2	27*	0	39*	-3	1
O=C(COC(=O)Cc1ccc(Br)cc1)NC1CCCCCC1	9	27*	13	27*	5	-4
COc1cccc(CN(C)C(=O)[C@@H](Cc2ccccc2)NC(=O)[C@H]2O[C@@H](n3ccc(=O)[nH]c3=O)[C@H](O)[C@@H]2O)c1	x	x	x	x	5	0
CC(=O)Nc1ccc(S(=O)(=O)N2CCC(NC(C)=O)(c3cccc(F)c3)CC2)cc1	-5	27*	3	2	7	2
Nc1ccn([C@@H]2O[C@H](C(=O)N3CCN(c4ccc(Cl)cn4)CC3)[C@@H](O)[C@H]2O)c(=O)n1	x	x	x	x	-13	-1
Cc1ccc(O)c(N=CC2=C(O)c3ccccc3C2=O)c1	5	30*	12	7	12	-9
CCOC(=O)C1=C(O)/C(=C\c2ccc(CNS(=O)(=O)c3ccc(Br)cc3)o2)N=C1C	-3	28*	10	8	4	12

Compound activity deposited in PubChem by The Scripps Research Institute Molecular Screening Center.
